Data on eleven compounds can be found in ChEMBL document CHEMBL4229410, “Facile construction of fused benzimidazole-isoquinolinones that induce cell-cycle arrest and apoptosis in colorectal cancer cells” (Bioorg Med Chem, 2018).

One experiment has as its system HT-29. In words: Growth inhibition of human HT-29 cells by MTT assay. The format is functional. The gist of the method: (§1)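 MTT viability assay: 3×10³ cells/well were pre-incubated for 24 h, then exposed to 0, 12.5, 25, 50, 100 or 200 μM for 12, 24, 48 or 72 h. MTT was added at 0.5 mg/mL final for 4 h, formazan dissolved in DMSO, and absorbance read at 570 nm. GI₅₀ was taken from growth-inhibition curves; mean ± SD of three independent experiments, each in sextuplicate.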

Another experiment concerns SW-620. In words: Growth inhibition of human SW620 cells by MTT assay. The format is functional. Summed up: as §1

Take `CC(C)CN(C(=O)c1ccco1)c1c2ccccc2c(=O)n2c1[nH]c1ccccc12`: the GI50 in the experiment with HT-29 came to 52.8 µM; in the experiment on SW-620 it was 53.5 µM.

As to `O=C(c1ccccc1)N(c1ccccc1)c1c2ccccc2c(=O)n2c1[nH]c1ccccc12`, the GI50 with HT-29 and in the experiment with SW-620 was greater than 100 µM in each case.

On to `O=C(c1ccco1)N(c1ccccc1Br)c1c2ccccc2c(=O)n2c1[nH]c1ccccc12`, for which the GI50 with HT-29 fell in the range of 43.7 to 100 µM; in the experiment with SW-620, 46 to 100 µM.

As to `O=C(c1ccccc1)N(Cc1ccccc1)c1c2ccccc2c(=O)n2c1[nH]c1ccccc12`, the figures for the GI50 in the experiment with HT-29 and with SW-620 were 74.3 µM and 69.7 µM, respectively.

Take `O=C(c1cccs1)N(c1c2ccccc2c(=O)n2c1[nH]c1ccccc12)C1CC1`: the GI50 with HT-29 was found to be 51.3 µM; with SW-620, 47.6 µM.

For `O=C(c1cccnc1)N(c1ccccc1Br)c1c2ccccc2c(=O)n2c1[nH]c1ccccc12`, the GI50 with HT-29 stood at 61.3 µM; in the experiment on SW-620, 57.9 µM.

Consider `O=C(c1ccncc1)N(CCc1ccccc1)c1c2ccccc2c(=O)n2c1[nH]c1ccccc12`, for which the GI50 was 52.3 µM in the experiment with HT-29 and 48.9 µM with SW-620.

On to `CC(C)CN(C(=O)c1ccccc1C(=O)O)c1c2ccccc2c(=O)n2c1[nH]c1ccccc12`, for which the values for the GI50 with HT-29 and with SW-620 were 59.8 µM and 52.7 µM, respectively.

In the case of `CC(C)CN(C(=O)c1cccs1)c1c2ccccc2c(=O)n2c1[nH]c1ccccc12`, the GI50 in the experiment with HT-29 stood at 49.5 µM; in the experiment with SW-620 it was 44.1 µM.

As to `O=C(Nc1c2ccccc2c(=O)n2c1[nH]c1ccccc12)c1ccccc1`, the GI50 in the experiment with HT-29 and in the experiment with SW-620 was greater than 100 µM in each case.

In the case of `CC(=O)N(c1ccccc1Br)c1c2ccccc2c(=O)n2c1[nH]c1ccccc12`, the GI50 in the experiment on HT-29 fell in the range of 57.2 to 100 µM; with SW-620 it was 46.9 to 100 µM.
